# High-throughput results (PubChem BioAssay)
# PHOSPHO1 block: PHOSPHO1 (human) inhibition; Q8TCT1; 290,000 tested, 1.1% active; recombinant PHOSPHO1, absorbance phosphatase assay; inhibition, % at 13.3 µM; in the data active = inhibition above about 60%
# Target sequence (Q8TCT1 whole entry, looked up): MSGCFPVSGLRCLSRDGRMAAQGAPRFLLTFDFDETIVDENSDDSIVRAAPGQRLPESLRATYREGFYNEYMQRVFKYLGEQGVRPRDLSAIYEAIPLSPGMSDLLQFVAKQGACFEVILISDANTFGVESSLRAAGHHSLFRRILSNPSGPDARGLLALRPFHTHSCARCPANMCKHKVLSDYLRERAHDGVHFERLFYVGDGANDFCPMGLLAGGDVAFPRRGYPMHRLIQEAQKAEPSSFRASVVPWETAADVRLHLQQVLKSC
# HCV NS3 hel inh: inhibitors of Hepatitis C virus NS3 helicase. NS3 helicase DNA unwinding, Cy5 molecular beacon fluorescence. inhibition, % at 10.9 µM. 290,000 tested, 0.56% active. AID 1800;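 active = inhibition above the mean of all tested compounds plus 3 SD, set per campaign, cut at about 35% in these data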;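 note: 0% = DMSO wells and 100% = thioflavine S control wells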
#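 System: HCV NS3 helicase fragment; control set: DMSO and thioflavine S; technique: Cy5 fluorescence at 0 and 60 min, beacon hairpin quenching; reagent: beacon DNA duplex substrate plus ATP; replicates: singlicate; schedule: 1 h reaction at 25 °C, ATP-initiated; medium: MOPS buffer pH 6.5 with MgCl2, DTT, Tween20, BSA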
# VIM-2 inh: blocks Pseudomonas aeruginosa VIM-2 metallo-beta-lactamase | purified VIM-2, nitrocefin hydrolysis, epi-absorbance fluorescence | inhibition, % at 5.6 µM | 290,000 tested, 0.89% active;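 active = inhibition above the mean of all tested compounds plus 3 SD, cutoff set per screening run, cut at about 7.5% in these data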;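 note: red hydrolysis product quenches plate fluorescence so inhibitors raise well fluorescence; 0% = enzyme with DMSO and 100% = DMSO without enzyme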
# UBC9 SUMO inh: inhibitors of human SUMOylation (UBC9). P63279. HTRF SUMOylation assay, SAE1/SAE2 + UBC9, in vitro. inhibition, % at 35 µM. 290,000 tested, 0.36% active. AID 2006; in the data active = inhibition above about 50%, passing the limit was not always enough
# Target sequence (P63279 whole entry, looked up): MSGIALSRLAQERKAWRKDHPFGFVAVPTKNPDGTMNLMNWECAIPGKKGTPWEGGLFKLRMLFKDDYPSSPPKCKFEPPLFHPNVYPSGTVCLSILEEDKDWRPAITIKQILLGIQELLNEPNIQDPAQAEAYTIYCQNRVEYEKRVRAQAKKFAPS
# IMP-1 inh: blocks Pseudomonas aeruginosa IMP-1 metallo-beta-lactamase; purified IMP-1, nitrocefin hydrolysis, epi-absorbance fluorescence; inhibition, % at 5.6 µM; 290,000 tested, 0.45% active; AID 1556;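 active = inhibition above the mean plus 3 SD of all compounds in the same screening run, cut at about 4.5% in these data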;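 note: 0% = IMP-1 with DMSO and 100% = DMSO wells lacking enzyme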
#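 system = purified recombinant IMP-1 beta-lactamase | amount = 0.2 nM IMP-1, as dispensed | medium = HEPES buffer pH 7.1 with ZnSO4 and Brij 35 | times = 25 °C, 15 min preincubation, 25 min reaction | detection = plate fluorescence quenching by hydrolysis product, ex 480/em 530 nm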
# core dimer inh: HCV core protein dimerization inhibition; TR-FRET GST/Flag-core106 dimerization, 1536-well; inhibition, % at 5 µM; 300,000 tested, 0.33% active;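 active = inhibition above the mean of all tested compounds plus 3 SD, set per screening campaign, cut at about 45% in these data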
#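 Assay system: tagged HCV core106 pair (GST and Flag); medium: KF-containing HEPES buffer, pH 7.45, DTT, CHAPS, BSA; also added: Eu donor and XL665 acceptor anti-tag antibodies; dosing: 5 µM single dose; timing: compound-protein-antibody incubation 4 h at 22.5 °C; signal: TR-FRET 671 and 617 nm emission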
# NS3 hel confirm: HCV NS3 helicase inhibition, confirmation assay; shares compounds with HCV NS3 hel inh; NS3 helicase DNA unwinding, Cy5 molecular beacon fluorescence; inhibition, % at 10.9 µM; 1,600 tested, 31% active; AID 1943;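 active = inhibition above the mean of all tested compounds plus 3 SD, cutoff set per campaign, cut at about 36% in these data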
# FID counter trip: displaces DNA intercalator in HCV helicase counter-screen; shares compounds with HCV NS3 hel inh; DNA fluorescent intercalator displacement, fluorescence; inhibition, % at 7.9 µM; 1,600 tested, 4% active; AID 1945; in the data active = inhibition above about 37%;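 note: 0% = vehicle and 100% = reference compound; higher means more displacement of ethidium bromide from the DNA hairpin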
# DNA FID DR: DNA intercalator displacement in dose response | 120 tested, under 10 active | IC50, µM | shares compounds with HCV NS3 hel inh | fluorescent intercalator displacement from DNA, fluorescence; call rule not given here
# The depositor's hits bear a star; i = inactive; . = not tested or not shown. Most compounds without a hit are left out; they make up all but 3.1% or so of the library.
SMILES,PHOSPHO1 block,HCV NS3 hel inh,VIM-2 inh,UBC9 SUMO inh,IMP-1 inh,core dimer inh,NS3 hel confirm,FID counter trip,others
O=CN1CCCN(Cc2nc(-c3cccc(Cl)c3)no2)CC1,54,8,-2,16,-3,-3,.,.,
C[C@@H](CN=[N+]=[N-])CN1CC[C@H](O)CCC1=O,-7,37*,3,-3,2,-8,-8,15,
Cc1ccc(F)c(NC(=S)Nc2cccc3ccccc23)c1,-5,52*,-1,97,0,8,4,6,
Cc1ccc(-n2nc3ccc(N)cc3n2)cc1C,25,70*,-1,36,-5,-1,-9,28,
O=C(O)CCN1C(=O)/C(=C2\C(=O)N(Cc3ccccc3Cl)c3ccccc32)SC1=S,-113,44*,-4,41,-1,.,91*,4,DNA FID DR=>79
Nc1nc(Sc2c([N+](=O)[O-])cc(C(F)(F)F)cc2[N+](=O)[O-])n[nH]1,-27,-2,0,10,-1,2,.,.,
N#Cc1c(N)nc2c(c1N)CC(CCl)O2 (stereo unspecified),8,-5,-2,11,-1,2,.,.,
CCOc1nc(Nc2ccc(OC)cc2OC)nc(OCC)n1,.,-5,1,-5,-1,2,.,.,
Cc1ccc(N2C(=O)c3cccc4c(C(=O)O)ccc(c34)C2=O)cc1,-166,3,1,0,-1,-1,.,.,
O=C1S/C(=C/c2ccc(N3CCOCC3)o2)C(=O)N1Cc1ccc(F)cc1,-81,13,-2,20,-1,-7,.,.,
O=C(NCCCN1CCCCCC1)c1ccc2c(Cl)c3c(nc2c1)CCCC3,11,-21,1,-14,-4,0,.,.,
O=c1c2ccccc2sc2nc(C3CCCCC3)n(Cc3ccco3)c(=O)c12,-14,40*,4,8,-1,.,27,-9,
CC(C)CCNC(=O)C(CC(C)C)N(Cc1ccc2c(c1)OCO2)C(=O)c1snc(C(N)=O)c1N (stereo unspecified),45,2,0,-21,-2,2,.,.,
Nc1nc(-c2ccco2)c(-c2ccco2)s1,88*,49*,3,70,2,40,-16,18,
O=C(O)c1cc(-c2cc3ccccc3o2)nn1-c1ccccc1,-12,21,0,23,0,25,.,.,
CC(C)CNC(=O)COC(=O)c1c2c(nc3ccccc13)/C(=C/c1cccs1)CC2,-2,74*,4,23,6.7*,13,-8,-9,
O=C(CSc1ccc(-c2ccco2)nn1)c1cccc([N+](=O)[O-])c1,-2,38*,-3,73*,-2,65*,-9,16,
CC(C)OCCCNC(=O)C(NS(=O)(=O)c1ccc2c(c1)c(=O)n(C)c(=O)n2C)c1ccccc1 (stereo unspecified),6,7,-2,9,-2,-3,.,.,
Cn1c2ccccc2c2cc(/C=N/NC(=O)c3cc(O)ccc3O)ccc21,0,69*,-5,58*,-3,38,24,12,
CCCCNC(=O)c1cn(CC)c2cc(N3CCN(C)CC3)c(F)cc2c1=O,47,-8,3,7,-2,5,.,.,
COc1ccc(-n2c(Cc3cccn3C)nnc2SCC(=O)Nc2ccc3c(c2)OCO3)cc1,-6,45*,-2,-7,-3,-1,-15,-28,
CCCCCn1c(C)c2c(OCC)cccc(=O)c2c1C,42,54*,1,10,-3,-1,-5,-27,
COc1ccc(Nc2nc(NCCCN3CCOCC3)nc(N)c2[N+](=O)[O-])cc1,16,-16,1,-3,-2,0,.,.,
Nc1ccc(C(CC(=O)O)n2cccc2)cc1 (stereo unspecified),-26,52*,-1,3,-5,0,-28,6,
O=C(CCCSc1ccccc1)Nc1nc(-c2ccco2)c(-c2ccco2)s1,-5,92*,-4,79*,-1,7,69*,18,DNA FID DR=i
SMILES,PHOSPHO1 block,HCV NS3 hel inh,VIM-2 inh,UBC9 SUMO inh,IMP-1 inh,core dimer inh,NS3 hel confirm,FID counter trip,others
Cc1cc(/C=C2\Cc3ccccc3C2=O)c(C)n1-c1ccccc1,-2,39*,-1,8,-2,34,-17,-20,
Cc1[nH]nc2c1C1(CCN(Cc3ccccc3)CC1)C(C#N)=C(N)O2,44,-2,0,-1,-1,-1,.,.,
CC(/C=C1\SC(=S)N(NS(=O)(=O)c2ccc(C)cc2)C1=O)=C\c1ccccc1,12,43*,-4,59*,-4,12,86*,1,
Cc1ccc(S(=O)(=O)Oc2cc(N)c3c(n2)CCC3)cc1,39,3,-2,4,-1,-9,.,.,
O=C(O)c1cc(-c2ccco2)nn1-c1cccc(Cl)c1,-48,48*,-1,49,-3,11,32,0,
Cc1cccc(N=C2NC(=O)/C(=C/C=C/c3ccco3)S2)c1C,-18,45*,-2,58*,4.8*,59*,88*,34,DNA FID DR=>79
COc1ccc(NC(=O)Cn2nnc(C(=O)NCCc3ccc(OC)c(OC)c3)c2N)c(OC)c1,3,7,-2,11,-1,-9,.,.,
C=CCN(CC(O)c1cccc([N+](=O)[O-])c1)C(C)CCc1ccccc1 (stereo unspecified),16,-13,-1,20,-1,1,.,.,
OCc1cc(Br)ccc1OCc1nc2ccccc2s1,6,38*,-4,8,-1,-12,-4,-15,
Clc1ccc(Nc2c3c(nc4ncnn24)CCC3)cc1,51,-10,2,10,-4,-4,.,.,
Cc1sc2nc(SCC(=O)NCc3ccco3)n(C)c(=O)c2c1C,17,-3,1,-6,-2,-1,.,.,
NC(=O)CC1Nc2cccc3cccc(c23)NC1=O (stereo unspecified),6,61*,8.1*,11,9.1*,-24,-7,24,
